Data set [1] concerns Human betaherpesvirus 5. Description: Antiviral activity against HCMV in MRC5 cells by plaque reduction assay. Format: functional, organism-based. The settings on record: Human betaherpesvirus 5, MRC5. In outline: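 HCMV plaque yield reduction assay in MRC-5 cells. IC50 is the 50% inhibitory concentration. Values are means of three experiments.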
On the technique in general: In a plaque reduction assay, fewer plaques than in the control indicate reduced infectivity or spread.

Another data set deals with MRC5. Nature of the data set: (§1) Cytotoxicity against MRC5 cells. It counts as cell-based, Homo sapiens. The settings on record: Homo sapiens, MRC5.
A short description of data set [2]: Selectivity index, ratio of CC50 for MRC5 cells to IC50 for HCMV. Format: functional. In short, it runs like this: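 Ratio of CC50 (50% cytotoxic concentration in MRC-5 cells) to IC50 from the HCMV plaque yield reduction assay in MRC-5 cells. Values are means of three experiments.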
Data set [3] can be described thus: as §1. It counts as cell-based, Homo sapiens. The settings on record: human, MRC5 cells.
Data set [4] relates to Human betaherpesvirus 5. Description: Inhibition of HCMV adsorption to MRC5 cells at 0.2 to 2 uM by infectious centre assay. Format: functional, organism-based. In outline:
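Infectious centre assay for adsorption: HCMV (1 PFU/cell), MRC-5 cell suspension (1 · 10^5 cells/mL) and compound (final 0.2, 0.5, 1, 2) were chilled on ice 2 h, then mixed and held 1 h at 4 C. Cells were washed with ice-cold PBS to remove unbound virus and compound. Pellets were diluted 100- or 1000-fold and plated onto MRC-5 monolayers for plaque counting.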

The test system of data set [5] is Human betaherpesvirus 5. Nature of the data set: Inhibition of HCMV penetration to MRC5 cells at 0.2 to 2 uM. It counts as functional, organism-based. In short, it runs like this: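 HCMV (about 100 PFU/well) was bound to pre-chilled MRC-5 monolayers for 1 h at 4 C, then washed three times with ice-cold PBS. Cells were shifted to 37 C in medium with compound (final 0.2, 0.5, 1 or 2). At 0, 0.5, 1, 2, 3, 6 and 10 h, unpenetrated virus was inactivated with 40 mM citrate buffer pH 3.0 for 1 min. Plaques were counted under 0.5% methylcellulose overlay.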

Data set [6] concerns Human betaherpesvirus 5. Nature of the data set: Inhibition of HCMV proliferation in MRC5 cells after 24 hrs post-infection at 10 uM by plaque assay. Format: functional, organism-based. In short, it runs like this:
(§2)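 Time-of-addition: MRC-5 cultures were infected at 0.5 PFU/cell, and compound (10 µM) was added at set times from 0 to 120 h post-infection. Virus titre was measured by plaque assay at 168 h post-infection and expressed as percent of control plaque numbers. Values are means of duplicate assays.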

In data set [7] the test system is Human betaherpesvirus 5. Nature of the data set: Inhibition of HCMV proliferation in MRC5 cells after 54 hrs post-infection at 10 uM by plaque assay. It counts as functional, organism-based. In short, it runs like this: as §2

Active and inactive are the calls of the source. No cut-off for these calls is given here. Where only a bound is given, the exact number is not on record here.

Usually IC50 stands for the concentration needed to halve the response being measured. Turning to `COc1ccc2c(c1OC)C(C#N)N1CCc3cc4c(cc3C1=C2)OCO4` (stereo not given), the values for the IC50 with Human betaherpesvirus 5 [1] and in the data set with MRC5 were 0.88 µM and 16 µM, respectively. In addition, the “Ratio CC50/IC50” value in data set [2] stood at 18.

The CC50 is the concentration at which the toxic effect on the cells reaches its halfway point. A low value points to harm at low concentration. `COc1cc(OC)c2c(c1)OC(c1ccc(OC)c(OC)c1)C(OC)C2` (stereo not given) had a concentration for half-maximal inhibition (IC50) in the data set with Human betaherpesvirus 5 [1] of 17 µM. In data set [3], this molecule returned a CC50 of 68 µM. Further, the “Ratio CC50/IC50” value in data set [2] is on record as 4.

In the data set with Human betaherpesvirus 5 [1], `COc1cc(OC)c2c(c1)OC(c1ccc(OC)c(OC)c1)C(O)C2` (stereo not given) displayed an IC50 of over 200 µM. The midpoint of cytotoxicity in data set [3], the CC50, lay at 190 µM. For the same molecule, in data set [2], the “Ratio CC50/IC50” value is under 1.

For `COc1ccc(C2CC(=O)c3c(OC)cc(O)cc3O2)cc1` (stereo not given), in the data set on Human betaherpesvirus 5 [1], the IC50 came to 92 µM. In addition, half-maximal cytotoxicity in data set [3] (CC50) was put at 12 µM. Also, in data set [2], the “Ratio CC50/IC50” value came out at 0.13.

`COc1ccc2c(c1OC)C(C(Cl)(Cl)Cl)N1CCc3cc4c(cc3C1=C2)OCO4` (stereo not given): the IC50 with Human betaherpesvirus 5 [1] came out at 0.52 µM. In addition, in data set [3], the CC50 was 8.4 µM. The “Ratio CC50/IC50” value in data set [2] is 16.

In the data set with Human betaherpesvirus 5 [1], `COc1cc(C[C@H]2C(=O)OC[C@@H]2Cc2ccc(OC)c(OC)c2)ccc1O` [ARCTIGENIN] came in with an IC50 of 2.1 µM. The midpoint of cytotoxicity in data set [3], the CC50, lay at 76 µM. Besides, in data set [2], the “Ratio CC50/IC50” value is given as 36.

Consider `COc1ccc(C[C@H]2COC(=O)[C@@H]2Cc2ccc(O[C@@H]3O[C@H](CO)[C@@H](O)[C@H](O)[C@H]3O)c(OC)c2)cc1OC` [ARCTIIN], for which, in the data set with Human betaherpesvirus 5 [1], the IC50 came to 16 µM. Besides, in data set [3], it took 240 µM to reach half-maximal cytotoxicity (CC50). Besides, the “Ratio CC50/IC50” value in data set [2] was determined as 15.

As to `COc1ccc2cc3[n+](cc2c1OC)CCc1cc2c(cc1-3)OCO2.[Cl-]` [BERBERINE CHLORIDE], inhibition with Human betaherpesvirus 5 [1] was half-maximal at 0.68 µM (IC50). In addition, the result in the data set on Human betaherpesvirus 5 [4] and in the data set with Human betaherpesvirus 5 [5] was inactive. In data set [3], this molecule registered a CC50 of 74 µM. Also, in data set [2], the “Ratio CC50/IC50” value is given as 110. The outcome with Human betaherpesvirus 5 [6] and in the data set on Human betaherpesvirus 5 [7] was Active.

As to `COc1ccc2c(c1OC)CN1CCc3cc4c(cc3[C@@H]1C2)OCO4` [CANADINE], half-maximal inhibition in the data set on Human betaherpesvirus 5 [1] (IC50) required 12 µM. The CC50 in data set [3] was determined as 125 µM. Moreover, the “Ratio CC50/IC50” value in data set [2] stood at 10.

In the data set with Human betaherpesvirus 5 [1], `COc1ccc2c(c1OC)CN1CCc3cc4c(cc3C1=C2)OCO4` [DIHYDROBERBERINE] had a half-maximal inhibitory concentration (IC50) of 93 µM. It took 155 µM to reach half-maximal cytotoxicity in data set [3] (CC50). Also, in data set [2], the “Ratio CC50/IC50” value worked out at 1.7.

Turning to `Nc1nc2c(ncn2COC(CO)CO)c(=O)[nH]1` [GANCICLOVIR], the values for the IC50 with Human betaherpesvirus 5 [1] and in the data set with MRC5 were 0.91 µM and 970 µM, respectively. The “Ratio CC50/IC50” value in data set [2] came to 1100.

With `COc1ccc(Cc2nccc3cc(OC)c(OC)cc23)cc1OC.Cl` [PAPAVERINE HYDROCHLORIDE], in the data set with Human betaherpesvirus 5 [1], the IC50 turned out to be 21 µM. The CC50 in data set [3] was determined as 610 µM. The “Ratio CC50/IC50” value in data set [2] stood at 29.
